Target: T1, Calpain-2 catalytic subunit (Homo sapiens, UniProt P17655)
T1 sequence (P17655 whole entry): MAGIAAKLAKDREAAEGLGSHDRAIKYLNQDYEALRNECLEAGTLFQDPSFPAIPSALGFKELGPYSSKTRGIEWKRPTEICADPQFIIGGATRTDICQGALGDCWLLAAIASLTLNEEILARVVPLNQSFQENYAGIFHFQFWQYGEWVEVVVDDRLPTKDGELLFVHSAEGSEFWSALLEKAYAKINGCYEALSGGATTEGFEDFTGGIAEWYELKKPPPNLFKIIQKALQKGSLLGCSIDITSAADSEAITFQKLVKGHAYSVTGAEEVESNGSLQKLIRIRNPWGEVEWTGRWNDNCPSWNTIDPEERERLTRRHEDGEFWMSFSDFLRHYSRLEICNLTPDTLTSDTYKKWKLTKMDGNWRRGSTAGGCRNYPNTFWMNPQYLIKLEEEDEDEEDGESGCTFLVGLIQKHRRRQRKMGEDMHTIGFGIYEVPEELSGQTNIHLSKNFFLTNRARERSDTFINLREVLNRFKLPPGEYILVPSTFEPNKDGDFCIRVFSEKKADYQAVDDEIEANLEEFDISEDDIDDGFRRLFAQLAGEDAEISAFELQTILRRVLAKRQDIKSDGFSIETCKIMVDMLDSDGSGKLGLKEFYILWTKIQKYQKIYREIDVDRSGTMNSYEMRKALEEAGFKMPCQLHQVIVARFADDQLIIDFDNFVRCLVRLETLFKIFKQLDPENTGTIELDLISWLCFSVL
Assay: Compound was evaluated for the inhibition of Cysteine protease Calpain 2
In short: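 Calpain assay in 25 mM Tris, pH 8.0, with 10 mM CaCl₂ and 5% DMSO. Suc-Leu-AMC hydrolysis was read as initial velocity (t = 30-60 s) after a 30 s delay, at room temperature. Five or more inhibitor concentrations (not above 2 × K_obs) were used at two fixed substrate levels. Ki came from Dixon plots (1/v vs I) averaged over triplicates.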

Row | Structure (SMILES) | Ki [nM]
1 | CCC(NC(=O)C(CC(C)C)NC(=O)OCc1ccccc1)C(=O)C(=O)NCc1nc2c(c(=O)n(C)c(=O)n2C)n1C (stereo not given) [{3-Methyl-1-[1-(1,3,7-trimethyl-2,6-dioxo-2,3,6,7-tetrahydro-1H-purin-8-ylmethyl)-aminooxalyl]-propylcarbamoyl}-butyl)-carbamic acid benzyl ester] | 4600
2 | CCC(NC(=O)C(CC(C)C)NC(=O)OCc1ccccc1)C(=O)C(=O)NCCc1ccccn1 (stereo not given) [{3-Methyl-1-[1-(2-pyridin-2-yl-ethylaminooxalyl)-propylcarbamoyl]-butyl}-carbamic acid benzyl ester] | 470
3 | CCCC(NC(=O)C(CC(C)C)NC(=O)OCc1ccccc1)C(=O)C(=O)NCCCN1CCOCC1 (stereo not given) [{3-Methyl-1-[1-(3-morpholin-4-yl-propylaminooxalyl)-butylcarbamoyl]-butyl}-carbamic acid benzyl ester] | 100
4 | CCC(NC(=O)C(CC(C)C)NC(=O)OCc1ccccc1)C(=O)C(=O)NCc1ccccn1 (stereo not given) [{3-Methyl-1-[1-(pyridin-2-ylmethyl)-aminooxalyl]-propylcarbamoyl}-butyl)-carbamic acid benzyl ester] | 17
5 | CCC(NC(=O)C(CC(C)C)NC(=O)OCc1ccccc1)C(=O)C(=O)NCc1ccncc1 (stereo not given) [{3-Methyl-1-[1-(pyridin-4-ylmethyl)-aminooxalyl]-propylcarbamoyl}-butyl)-carbamic acid benzyl ester] | 110
